# Assay outcomes: PubChem, The Scripps Research Institute Molecular Screening Center
# Shown are actives, neighbours in structure and some others; about 4.2% of the full set was active somewhere.
# TAAR1 ag = human TAAR1 agonism. AID 624467. activation, % at 3 µM. CHO RD-HGA16 TAAR1, Fluo-8 calcium fluorescence; vehicle wells 0%, saturating PEA agonist 100%. 0.99% of 360,000 active. Q96RJ0;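 active = activation above the mean activation of all test compounds in the run plus 3 SD, cut at about 38% in these data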
#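 Assay system: CHO-derived RD-HGA16 cells with stable Gα16 and human TAAR1; timing: 17-24 h seeding, 75 min 37 °C dye, 30 min RT; read-out: % activation from peak over basal fluorescence ratio, DMSO-to-PEA scaled; measured by: kinetic Fluo-8 calcium fluorescence; benchmarks: low control DMSO, high control PEA (EC100); doses: 3 µM single concentration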
# OX1R antag-1 = antagonists of human orexin 1 receptor | 0.43% of 330,000 active | AID 434989 | CHO/OX1R cells, Fluo-8 calcium fluorescence, orexin A | O43613 | inhibition, % at 5 µM;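 active = inhibition above its plate's threshold, mean inhibition of all tested compounds on the plate plus 3 SD, cut at about 37% in these data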
# Target sequence (O43613 whole entry, looked up): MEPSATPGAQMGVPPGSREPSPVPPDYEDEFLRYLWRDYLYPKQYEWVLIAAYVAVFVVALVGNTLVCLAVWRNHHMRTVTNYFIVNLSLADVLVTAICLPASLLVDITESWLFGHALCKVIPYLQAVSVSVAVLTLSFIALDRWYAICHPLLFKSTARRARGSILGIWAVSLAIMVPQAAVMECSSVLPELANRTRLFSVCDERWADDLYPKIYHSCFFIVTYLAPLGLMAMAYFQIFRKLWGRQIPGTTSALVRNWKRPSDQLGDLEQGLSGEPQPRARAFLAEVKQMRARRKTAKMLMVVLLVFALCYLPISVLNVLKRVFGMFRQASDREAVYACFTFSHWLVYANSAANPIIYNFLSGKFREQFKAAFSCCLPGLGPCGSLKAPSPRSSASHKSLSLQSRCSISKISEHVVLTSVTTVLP
# TAAR1 antagonist = human TAAR1 antagonism. CHO RD-HGA16 TAAR1, Fluo-8 calcium fluorescence, antagonist. inhibition, % at 3 µM. 1.5% of 360,000 active. AID 624466;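 active = inhibition above a per-plate cutoff, the mean inhibition of test compounds on that plate plus 3 SD, cut at about 49% in these data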
#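 Test system: CHO RD-HGA16 cells bearing hTAAR1 | Reagent: β-PEA, EC80 | Compound dosing: 3 µM, single point | Schedule: Dye loading 75 min at 37 °C, then 30 min room temperature | Signal: Calcium fluorescence with Fluo-8 | Evaluation: Percent inhibition of PEA-evoked calcium signal, max/basal emission ratio | Control set: DMSO-only wells and EC80 β-PEA-stimulated wells | Repeats: Singlicate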
# OX1R antag-2 = antagonists of human orexin 1 receptor (OX1R); inhibition, % at 6.6 µM; OX1R-expressing cells, FRET antagonist read-out; O43613; 1.8% of 330,000 active; AID 485270; in the data active = inhibition mostly above about 38%, no sharp cut-off; inactive = mostly below about 40%
# GalR3 antag = blocks the human galanin receptor 3; 0.44% of 360,000 active; O60755; HEK293 GalR3-CNG cAMP membrane potential fluorescence; galR3 body fused to GalR1 C-terminus; inhibition, % at 3 µM; AID 651719;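 active = inhibition above the screen-wide average plus 3 SD, cut at about 13% in these data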;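 also: forskolin and galanin both at EC90 stimulate the cells; cAMP rise reported by CNG channel membrane potential dye signal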
# CHO parental Ca = signal in parental CHO cells, OX1R antagonist counter-screen. 0.63% of 330,000 active. parental CHO-K1, ATP-induced calcium, Fluo-8 fluorescence. inhibition, % at 5.6 µM;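 active = inhibition above that plate's mean sample inhibition plus 3 SD, cut at about 26% in these data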
#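 Material – parental CHO cells · Reagent – ATP stimulus · Compound – single nominal dose of 5.6 µM per compound · Detection – Fluo-8 fluorescence · Read-out basis – percent inhibition of calcium signal · Controls – ATP-challenged DMSO wells low, unchallenged DMSO wells high · Repeats – no replicates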
# Numbers stand for hits; - = inactive; . = no result shown.
SMILES,TAAR1 ag,OX1R antag-1,TAAR1 antagonist,OX1R antag-2,GalR3 antag,CHO parental Ca
Cc1cc(C)cc(OC(=O)c2cccnc2)c1,-,-,-,-,-,-
O=C(C(Sc1ccccc1)c1ccc(Br)cc1)N1CCOCC1 (stereo unspecified),-,-,-,-,-,-
COc1ccccc1OCCSc1nnnn1-c1ccc(C)cc1,-,-,-,-,-,40
Cc1ccc2c(c1)-c1c(cnn1CC(=O)O)CO2,-,-,-,-,-,-
N#Cc1c(-c2ccco2)cc(-c2ccccn2)nc1N,-,-,-,73.5,-,-
COC(=O)[C@@]12C[C@@H](CC(=O)NCc3cccc(C(F)(F)F)c3)C(=O)N(CCc3ccc(OC)c(OC)c3)C1=CCC(C)(C)C2,-,.,58,.,-,.
CC(=O)Nc1ccc(Nc2nc(-c3cc4ccccc4oc3=O)cs2)cc1,-,.,55,.,-,.
O=C1c2ccccc2[C@@H]2C[C@@H](O)[C@H](Nc3cccc4ccccc34)CCN12,-,-,-,42,-,-
O=C1NC(=O)/C(=C/c2cccc3ccccc23)S1,-,-,-,30,-,-
CCC(C)c1ccc(NC(=O)COC(=O)CCNS(=O)(=O)c2cccs2)cc1 (stereo unspecified),-,-,-,-,-,-
COc1ccc(NS(=O)(=O)c2cccc3nonc23)c(OC)c1,-,-,-,-,-,-
Cn1c(SCC(=O)N2CCc3ccccc3C2)nnc1-c1ccncc1,-,-,-,-,-,-
Nc1nnc(SCC(=O)OCC(=O)Nc2ccc(Br)cc2)s1,44,-,-,-,-,-
COc1ccc(C2(C)NC(=O)N(CC(=O)Nc3cccnc3Cl)C2=O)cc1 (stereo unspecified),-,-,-,-,-,-
CC/C=C/C(=O)N1CC2(CC(c3cccc(NC(=O)c4ccccc4)c3)=NO2)C[C@@H]1C(N)=O (stereo partly specified),-,-,-,-,-,-
CC(=O)c1sc(NC(=O)c2cccc(C)c2)nc1C,-,-,-,-,-,-
CCC(CC)c1nnc(NC(=O)c2ccc3ccccc3n2)s1,-,-,-,49.5,-,-
CN1CCN(CCCNC(=O)Cn2nc(-c3ccccc3)ccc2=O)CC1,-,-,-,-,-,-
N=c1c(C(=O)NCc2ccc3c(c2)OCO3)cc2c(=O)n3ccccc3nc2n1CC1CCCO1 (stereo unspecified),-,-,-,68.7,-,-
Cc1ccc(-c2nc(NCc3cccnc3)c3ccccc3n2)cc1,-,-,-,-,-,-
O=C(c1ccccc1NS(=O)(=O)c1ccc(F)cc1)N1CCOCC1,-,-,-,-,-,-
COc1ccc(-c2nn3c(-c4cccc(C)c4)nnc3s2)cc1OC,-,-,-,-,-,-
COc1cc(Cl)c(NC2=CC(=O)C(=O)c3ccccc32)c(OC)c1,-,-,-,33,-,-
O=C(NC(=S)NCc1cccnc1)c1ccc([N+](=O)[O-])cc1,-,-,-,74.7,-,-
CC(C)(C)NC(=O)c1ccc2nsnc2c1,-,-,-,66.9,-,-
SMILES,TAAR1 ag,OX1R antag-1,TAAR1 antagonist,OX1R antag-2,GalR3 antag,CHO parental Ca
CC(=O)Nc1ccc(Nc2cc(C)nc3c(-c4ccccc4)cnn23)cc1,41.4,-,49.1,-,-,-
O=C(CN1C(=O)/C(=C\c2ccccc2Cl)Oc2ccccc21)NCc1cccnc1,-,-,-,72,-,-
COC(=O)C1=C(N)N(c2ccccc2C(F)(F)F)C2=C(C(=O)CCC2)C1c1ccc2c(c1)OCO2 (stereo unspecified),-,-,-,-,-,47.9
CN(CC(=O)Nc1cccc(S(=O)(=O)N2CCOCC2)c1)CC(=O)Nc1ccc(Cl)c(C(F)(F)F)c1,-,-,-,-,-,49
COc1ccccc1NS(=O)(=O)c1cccc(NC(=O)c2cncc(Br)c2)c1,-,-,51,-,-,-
Cc1cccc(C(=O)c2cnc3ccccc3c2-c2ccccc2)c1,-,-,49,-,-,-
